Values after ≈ are worked out from the molar mass of the structure shown.
Assays:
[1] = system: Staphylococcus aureus; experiment: Antibacterial activity against Staphylococcus aureus ATCC 29213 by broth microdilution method; type: functional
How it was run: (§1)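 Standard broth microdilution; the endpoint is the minimal inhibitory concentration, reported in μg/mL. Clarithromycin is the reference macrolide. Strains are respiratory-pathogen isolates of S. pneumoniae and S. aureus.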

[2] = system: Staphylococcus aureus; experiment: Antibacterial activity against macrolide-resistant Staphylococcus aureus BAA976 expressing mef gene by broth microdilution method; type: functional
How it was run: (§2)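 Standard broth microdilution for MIC against respiratory-pathogen strains, reported in μg/mL, with clarithromycin included as the reference macrolide.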

[3] = system: Streptococcus pneumoniae; experiment: Antibacterial activity against macrolides/lincosamides/streptogramines resistant Streptococcus pneumoniae 3914 by broth microdilution method; type: functional; how it was run: as §2
[4] = system: Streptococcus pneumoniae; experiment: Antibacterial activity against macrolide-resistant Streptococcus pneumoniae BAA1402 expressing mef gene by broth microdilution method; type: functional; how it was run: as §2
[5] = system: Staphylococcus aureus; experiment: Antibacterial activity against inducibly macrolides/lincosamides/streptogramines-resistant Staphylococcus aureus BAA977 expressing erm gene by broth microdilution method; type: functional; how it was run: as §2
[6] = system: Staphylococcus aureus; experiment: Antibacterial activity against constitutively macrolides/lincosamides/streptogramines-resistant Staphylococcus aureus ND048910 expressing erm gene by broth microdilution method; type: functional; how it was run: as §2
[7] = system: Streptococcus pneumoniae; experiment: Antibacterial activity against Streptococcus pneumoniae ATCC 4961 by broth microdilution method; type: functional; how it was run: as §1
[8] = system: Streptococcus pneumoniae; experiment: Antibacterial activity against macrolides/lincosamides/streptogramines-resistant Streptococcus pneumoniae BAA1407 expressing mef and erm genes by broth microdilution method

Structure (SMILES) | MIC [1] | MIC [2] | MIC [3] | MIC [4] | MIC [5] | MIC [6] | MIC [7] | MIC [8]
CC[C@H]1OC(=O)[C@H](C)C(=O)[C@H](C)[C@@H](O[C@@H]2O[C@H](C)C[C@H](N(C)C)[C@H]2OC(C)=O)[C@](C)(OC)C[C@@H](C)C(=O)[C@H](CNCc2ccccc2)[C@H]2NC(=O)O[C@@]21C | 0.25 µg/mL (≈ 0.329 µM) | 0.5 µg/mL (≈ 0.658 µM) | 64 µg/mL (≈ 84.2 µM) | < 0.0072 µg/mL | 1 µg/mL (≈ 1.32 µM) | > 64 µg/mL | < 0.007 µg/mL | –
CC[C@H]1OC(=O)[C@H](C)[C@@H](O[C@H]2C[C@@](C)(OC)[C@@H](O)[C@H](C)O2)[C@H](C)[C@@H](O[C@@H]2O[C@H](C)C[C@H](N(C)C)[C@H]2O)[C@](C)(OC)C[C@@H](C)C(=O)[C@H](C)[C@@H](O)[C@]1(C)O [CLARITHROMYCIN] | 0.125 µg/mL (≈ 0.167 µM) | 64 µg/mL (≈ 85.6 µM) | > 16 µg/mL | 2 µg/mL (≈ 2.67 µM) | > 64 µg/mL | > 64 µg/mL | 0.015 µg/mL (≈ 0.0201 µM) | > 8 µg/mL
CCOC(=O)C(C[C@H]1C(=O)[C@H](C)C[C@@](C)(OC)[C@H](O[C@@H]2O[C@H](C)C[C@H](N(C)C)[C@H]2OC(C)=O)[C@@H](C)C(=O)[C@@H](C)C(=O)O[C@H](CC)[C@@]2(C)OC(=O)N[C@H]12)C(=O)OCC | 0.25 µg/mL (≈ 0.308 µM) | 0.5 µg/mL (≈ 0.615 µM) | 4 µg/mL (≈ 4.92 µM) | 0.125 µg/mL (≈ 0.154 µM) | 0.5 µg/mL (≈ 0.615 µM) | > 128 µg/mL | 0.06 µg/mL (≈ 0.0738 µM) | 128 µg/mL (≈ 157 µM)
C=C1C(=O)[C@H](C)C[C@@](C)(OC)[C@H](O[C@@H]2O[C@H](C)C[C@H](N(C)C)[C@H]2OC(C)=O)[C@@H](C)C(=O)[C@@H](C)C(=O)O[C@H](CC)[C@@]2(C)OC(=O)N[C@H]12 | 32 µg/mL (≈ 49 µM) | 64 µg/mL (≈ 98 µM) | 128 µg/mL (≈ 196 µM) | 2 µg/mL (≈ 3.06 µM) | 64 µg/mL (≈ 98 µM) | > 64 µg/mL | 1 µg/mL (≈ 1.53 µM) | > 64 µg/mL
CC[C@H]1OC(=O)[C@H](C)C(=O)[C@H](C)[C@@H](O[C@@H]2O[C@H](C)C[C@H](N(C)C)[C@H]2OC(C)=O)[C@](C)(OC)C[C@@H](C)C(=O)[C@H](CNCc2cccnc2)[C@H]2NC(=O)O[C@@]21C | 1 µg/mL (≈ 1.31 µM) | 2 µg/mL (≈ 2.63 µM) | 4 µg/mL (≈ 5.26 µM) | 0.06 µg/mL (≈ 0.0789 µM) | 4 µg/mL (≈ 5.26 µM) | > 64 µg/mL | 0.015 µg/mL (≈ 0.0197 µM) | 64 µg/mL (≈ 84.1 µM)
CC[C@H]1OC(=O)[C@H](C)[C@@H](O)[C@H](C)[C@@H](O[C@@H]2O[C@H](C)C[C@H](N(C)C)[C@H]2OC(C)=O)[C@](C)(OC)C[C@@H](C)C(=O)/C(Cc2ccccc2)=C/[C@]1(C)O | 16 µg/mL (≈ 23.2 µM) | 16 µg/mL (≈ 23.2 µM) | 64 µg/mL (≈ 92.8 µM) | 0.5 µg/mL (≈ 0.725 µM) | 32 µg/mL (≈ 46.4 µM) | > 64 µg/mL | 0.25 µg/mL (≈ 0.362 µM) | > 64 µg/mL
CC[C@H]1OC(=O)[C@H](C)C(=O)[C@H](C)[C@@H](O[C@@H]2O[C@H](C)C[C@H](N(C)C)[C@H]2O)[C@](C)(OC)C[C@@H](C)C(=O)[C@H](CNCc2ccccc2)[C@H]2N(C)C(=O)O[C@]12C | 16 µg/mL (≈ 21.9 µM) | 32 µg/mL (≈ 43.7 µM) | < 128 µg/mL | 1 µg/mL (≈ 1.37 µM) | 16 µg/mL (≈ 21.9 µM) | > 64 µg/mL | 0.25 µg/mL (≈ 0.342 µM) | 64 µg/mL (≈ 87.4 µM)
C=C1C(=O)[C@H](C)C[C@@](C)(OC)[C@H](O[C@@H]2O[C@H](C)C[C@H](N(C)C)[C@H]2OC(C)=O)[C@@H](C)C(=O)[C@@H](C)C(=O)O[C@H](CC)[C@@]2(C)OC(=O)N(Cc3ccccc3)[C@H]12 | 1 µg/mL (≈ 1.35 µM) | 2 µg/mL (≈ 2.69 µM) | 2 µg/mL (≈ 2.69 µM) | 0.125 µg/mL (≈ 0.168 µM) | 2 µg/mL (≈ 2.69 µM) | 64 µg/mL (≈ 86.1 µM) | < 0.07 µg/mL | 64 µg/mL (≈ 86.1 µM)
CC[C@H]1OC(=O)[C@H](C)C(=O)[C@H](C)[C@@H](O[C@@H]2O[C@H](C)C[C@H](N(C)C)[C@H]2OC(C)=O)[C@](C)(OC)C[C@@H](C)C(=O)[C@]2(CC=NN2)[C@H]2NC(=O)O[C@]12C | 2 µg/mL (≈ 2.88 µM) | 2 µg/mL (≈ 2.88 µM) | 16 µg/mL (≈ 23 µM) | 0.25 µg/mL (≈ 0.36 µM) | 2 µg/mL (≈ 2.88 µM) | > 128 µg/mL | 0.06 µg/mL (≈ 0.0864 µM) | 64 µg/mL (≈ 92.1 µM)

Reference: ChEMBL document CHEMBL4011603, “Synthesis of clarithromycin ketolides chemically modified at the unreactive C10-methyl group” (2017)
